How the values were obtained:
PATU-8988T cells [1] = assay: Apoptosis analysis; assay type: cell-based
Method in brief: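 PATU-8988T cells treated in triplicate for 6 days with DMSO (0.1%), test compound (1.0 or 2.5 µM) or a non-covalent analogue (2.5 µM), with medium replaced on day 3. Staurosporine (1 µM, 4 h) served as positive control. Cleaved caspase 3 and Pin1 assessed by Western blot. AnnexinV-FITC/7-AAD FACS scored live, early and late apoptotic cells; mean with SD, n=3.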

[2] = test system: Myc transcriptional activity in HEK293 cells; assay: Myc luciferase reporter assay; assay type: cell-based; settings: 2 μM, 48 h, cotransfected Pin1
Method in brief: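 HEK293 cells (DMEM, 10% FBS, 2.5 mM L-glutamine, nonessential amino acids) grown in six-well plates to 80% confluence. Lipofected with 4× E-box-luciferase and Pin1-Flag plasmids plus β-galactosidase as internal control. Compound added at transfection; cells harvested 48 h later. Cells lysed, sonicated and cleared before luciferase read-out.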

PC3 = assay: 2D growth over time viability; assay type: cell-based; settings: up to 8 days
Method in brief: (§1)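 Cells seeded at 500 per well (PATU-8988T: 100 per well) and dosed with test compound or DMSO the next day. Kept at 37 °C, 5% CO2, with medium and compound renewed every 48 h. One plate per time point (days 0, 2, 4, 6, 8); the day 0 plate was read before dosing. Viability measured by CellTiter-Glo luminescence.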

IMR90 lung fibroblast = IMR90 lung fibroblast viability; assay type: cell-based; settings: IMR90 lung fibroblasts
NGP = assay: 2D growth over time viability; assay type: cell-based; settings: 2.5 μM after 8 days
Method in brief: as §1

PATU-8988T Pin1 KO cells = assay: 2D growth over time viability; assay type: cell-based; settings: 1 μM, up to 8 days
Method in brief: as §1

Th-MYCN mice tumors = assay: Th-MYCN murine neuroblastoma model; assay type: in vivo
Method in brief: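 Tumours in TH-MYCN mice monitored weekly by palpation; mice with 4–5 mm tumours were enrolled. Groups received test compound at 40 mg kg-1 by oral gavage once or twice daily, or vehicle (5% NMP, 5% kolliphor, 20% DMSO) once daily. The twice-daily arm was capped at 56 doses. Tumour volume measured by 1 Tesla MRI under isoflurane with core temperature held at 37 °C. Two-tailed Student's t test.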

[3] = Mouse pharmacokinetic profiling; assay type: in vivo; settings: oral 10 mg kg^–1, three mice
Kuramochi = assay: 2D growth over time viability; assay type: cell-based; settings: up to 8 days
Method in brief: as §1

MDA-MB-468 = assay: 2D growth over time viability; assay type: cell-based; settings: up to 8 days, 2.5 μM
Method in brief: as §1

c-Myc protein levels = assay: c-Myc protein level immunoblot; assay type: cell-based
[4] = test system: radioresistant HeLa cells; assay: Radiosensitization AlamarBlue viability assay; assay type: cell-based; settings: 7.5 Gy IR
Method in brief: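 HeLa cells seeded at 200 per well. Treated with compound 16 h later, then given 7.5 Gy X-ray 1 h after treatment. AlamarBlue (10% final) added 3 days post-irradiation. Absorbance read at 570 nm, 600 nm reference, 4 days post-irradiation. Background taken from cell-free wells; % survival set against DMSO-treated, nonirradiated controls.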

Pin1 = assay: In vivo Pin1 engagement, spleen competition pulldown; parameters: species or system mice; settings: 20 mg kg^–1 oral gavage, three doses over 2 days
Method in brief: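 Mice dosed by oral gavage with vehicle or 10 or 20 mg kg-1, three doses over two consecutive days. Spleens harvested 4 h after the last dose, ground and lysed in HEPES pH 7.4/NaCl/glycerol/TCEP/NP-40 buffer with protease inhibitors. Lysate clarified and normalized by BCA to 2.5 µg µl-1. Competition pulldown run with a desthiobiotin-tagged probe analogue.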

GST-Pin1 = GST-Pin1 (Homo sapiens, UniProt Q13526); assay: Competitive fluorescence polarization; assay type: binding
Method in brief: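 GST-Pin1 (250 nM) preincubated 14 h at 4 °C with compound and 5 nM N-terminal fluorescein-labelled peptide probe (Bth-D-pThr-Pip-Nal). Buffer: 10 mM HEPES, 10 mM NaCl, 1% glycerol pH 7.4, 10 µg ml-1 BSA, 0.01% Tween-20, 1 mM DTT. Ki calculated from probe concentration, 85% probe bound and Pin1 concentration. Kinact from dose- and time-dependent runs. n = 3 samples ± s.e.m.; 2 experiments.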

[5] = test system: Tg(dβh:MYCN;dβh:EGFP) zebrafish; assay: Zebrafish MYCN neuroblastoma initiation model; assay type: in vivo; settings: 25–100 μM in water
Method in brief: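 Three-day-old embryos placed five per well and exposed to DMSO or test compound in egg water. Live fish imaged for bright-field and EGFP fluorescence under identical conditions. EGFP-positive tissue area quantified from the images.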

PATU-8988T WT Pin1 cells = assay: 3D Matrigel dome antiproliferative assay; assay type: cell-based; settings: 1 μM, 9-day treatment
Method in brief: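 1,000 cells per Matrigel dome, one dome per well, left 15 min at 37 °C to solidify. Medium with test compound renewed every 3 days. After 9 days, 3D CellTiter-Glo was added and the plate shaken 1 h at room temperature before reading luminescence. n = 9 biological replicates per condition.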

[6] = test system: PINN1, the worm Pin1 homolog; settings: cited from earlier work
NBL-S = assay: 2D growth over time viability; assay type: cell-based; settings: 2.5 μM after 8 days
Method in brief: as §1

PATU-8988T cells [7] = assay: Cell cycle analysis; assay type: cell-based; settings: 2.5 μM, 4 days
Method in brief: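 PATU-8988T cells treated 4 days with DMSO (0.1%), test compound or a non-covalent analogue (each 2.5 µM), with medium replaced on day 3; run in triplicate or more. Pulsed with 10 µM BrdU for 1 h, then fixed in 70% ethanol and denatured in 2 M HCl/0.5% Triton X-100 (30 min, RT). Neutralised with 0.1 M Na2B4O7 pH 8.5 and stained overnight at 4 °C with anti-BrdU-FITC. Counterstained with propidium iodide plus RNase A (each 50 µg ml-1) and analysed by FACS.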

[8] = dose- and time-dependent FP assay

Sequence of GST-Pin1 (Q13526 whole entry): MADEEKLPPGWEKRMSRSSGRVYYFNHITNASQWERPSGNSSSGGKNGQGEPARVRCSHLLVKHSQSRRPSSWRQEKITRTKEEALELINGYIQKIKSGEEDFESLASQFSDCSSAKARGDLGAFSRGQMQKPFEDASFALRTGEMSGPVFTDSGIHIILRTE

CC(C)(C)CN(C(=O)CCl)C1CCS(=O)(=O)C1 (stereo not drawn) [Sulfopin]
Pin1 protein levels (PATU-8988T cells [1]; 5 or 6 days, 1 μM, 2.5 μM, Western blot): Pin1 levels were not changed
induction of apoptosis (PATU-8988T cells [1]; treatments of up to 6 days, 1 and 2.5 μM): does not induce apoptosis
relative luciferase activity (Myc reporter) [2]: significant reduction in relative luciferase activity
antiproliferative effect (growth over time) (PC3): only slight effects
no toxicity up to (IMR90 viability) (IMR90 lung fibroblast): > 25 µM
antiproliferative effect (growth over time) (NGP): significant viability effects
effect on cellular viability (PATU-8988T Pin1 KO cells): no significant effect on viability
average increase in survival (Th-MYCN mice tumors; 40 mg kg^−1 BID oral gavage): 28 days
mice with actual reduction in tumor size (MRI) (Th-MYCN mice tumors; 40 mg kg^−1 BID, 7-day treatment, n = 6): five out of six
average increase in survival (Th-MYCN mice tumors; 40 mg kg^−1 QD oral gavage): 10 days
oral bioavailability (F%) [3]: 30%
Cmax ([3]; read-out: average cmax (peak concentration)): 11.5 µM
antiproliferative effect (growth over time) (Kuramochi): only slight effects
antiproliferative effect (growth over time) (MDA-MB-468): most pronounced sensitivity
c-Myc protein levels (c-Myc protein levels): increased c-Myc protein levels
resensitization to irradiation [4]: significantly resensitized them to irradiation in a dose-dependent manner
in vivo Pin1 engagement in spleen (Pin1): Effective Pin1 engagement was observed in three out of three mice
Kinact (GST-Pin1; [8]): 0.03 min⁻¹
second-order rate constant (Kinact/Ki) (GST-Pin1; [8]): 84 M⁻¹ s⁻¹
Ki (GST-Pin1; read-out: apparent Ki (FP assay), after 14 h incubation): 17 nM
neuroblastoma-initiating hyperplasia [5]: significantly suppressed
toxicity in zebrafish embryos [5]: no evidence of toxicity was observed
antiproliferative activity in 3D Matrigel domes (PATU-8988T WT Pin1 cells): modest antiproliferative activity
inhibition of PINN1 in Caenorhabditis elegans [6]: inhibited PINN1
antiproliferative effect (growth over time) (NBL-S): significant viability effects
cells in G1 phase (PATU-8988T cells [7]): increased the number of cells found in G1 phase
cells in S phase (PATU-8988T cells [7]): reduced the percentage of cells in S phase
